Data from ChEMBL document CHEMBL3227929, “Synthesis and evaluation for diuretic activity of 1-substituted 6-chloro-5-sulfamylindolines” (1979).

How the values were obtained:
Assay type in all cases: functional
Rattus norvegicus [1] = test: Diuretic activity in Wistar rat assessed as volume of excreted urine at 50 mg/kg, po measured after 0 to 5 hrs relative to urea-treated control
How it was run: (§1)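 Female Wistar rats (150-200 g), groups of six, fasted 16 h, dosed orally at 50 mg/kg in 1% saline (15 mL/kg). Housed singly in metabolic cages with water ad libitum. Urine collected 0-5 h and 5-24 h. Na+ and K+ measured by flame photometry as mean mequiv, volume as mean mL. Each expressed as a ratio to a urea group (1000 mg/kg) run alongside vehicle control.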

Rattus norvegicus [2] = test: Diuretic activity in Wistar rat assessed as sodium level in excreted urine at 50 mg/kg, po measured after 0 to 5 hrs by flame photometric analysis relative to urea-treated control; how it was run: as §1
Rattus norvegicus [3] = test: Diuretic activity in Wistar rat assessed as potassium level in excreted urine at 50 mg/kg, po measured after 0 to 5 hrs by flame photometric analysis relative to urea-treated control; how it was run: as §1
Rattus norvegicus [4] = test: Diuretic activity in Wistar rat assessed as volume of excreted urine at 50 mg/kg, po measured after 5 to 24 hrs relative to urea-treated control; how it was run: as §1
Rattus norvegicus [5] = test: Diuretic activity in Wistar rat assessed as sodium level in excreted urine at 50 mg/kg, po measured after 5 to 24 hrs by flame photometric analysis relative to urea-treated control; how it was run: as §1
Rattus norvegicus [6] = test: Diuretic activity in Wistar rat assessed as potassium level in excreted urine at 50 mg/kg, po measured after 5 to 24 hrs by flame photometric analysis relative to urea-treated control; how it was run: as §1

Compound	Ratio (Rattus norvegicus [1])	Ratio (Rattus norvegicus [2])	Ratio (Rattus norvegicus [3])	Ratio (Rattus norvegicus [4])	Ratio (Rattus norvegicus [5])	Ratio (Rattus norvegicus [6])
CC(=O)N1CCc2cc(S(N)(=O)=O)c(Cl)cc21	0.53	0.63	0.53	0.72	1.09	1.1
Cl.NS(=O)(=O)c1cc2c(cc1Cl)NCC2	0.62	0.95	0.76	0.94	1.02	0.83
NS(=O)(=O)c1cc2c(cc1Cl)N(C(=O)c1ccco1)CC2	0.31	0.46	0.38	0.87	1.2	1.23
NS(=O)(=O)c1cc2c(cc1Cl)N(C(=O)c1ccccc1)CC2	0.83	0.79	0.41	0.85	1.08	1.1
CCCC(=O)N1CCc2cc(S(N)(=O)=O)c(Cl)cc21	0.54	1.04	0.53	0.96	1.3	1.17
NS(=O)(=O)c1cc2c(cc1Cl)N(Cc1ccco1)CC2	0.15	0.29	0.24	1	1.09	1.29
NS(=O)(=O)c1cc2c(cc1Cl)N(Cc1ccccc1)CC2	0.77	1	0.73	1.8	1.3	1.2
CCCCN1CCc2cc(S(N)(=O)=O)c(Cl)cc21	0.7	0.98	0.78	0.9	1.15	1.06
NS(=O)(=O)c1cc(C(=O)NN2CCc3cc(S(N)(=O)=O)c(Cl)cc32)ccc1Cl	0.99	1.47	1.09	1.26	1.24	1.18
NS(=O)(=O)c1cc2c(cc1Cl)N=CNS2(=O)=O [CHLOROTHIAZIDE]	1.3	1.9	1.5	1	1.1	1
NS(=O)(=O)c1cc(C(=O)O)c(NCc2ccco2)cc1Cl [FUROSEMIDE]	2.75	9.63	1.12	1.08	0.96	1.31
